As a reminder, the MIC is the smallest concentration in the dilution series that meets the test's criterion for growth inhibition.

In brackets after ≈: the same amount, converted by molar mass.

Assay type in all cases: functional
In test [1] the test system is Staphylococcus aureus. The test can be described thus: Antibacterial activity against high-level methicillin-resistant Staphylococcus aureus SR-17164 harboring lytH::IS1182 gene after 24 hrs by serial twofold dilution method. The settings on record: SR17164, 24 h. The procedure, abridged: (§1)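 Agar dilution MIC: tryptic soy agar plates carried serial twofold dilutions of antibiotic. Overnight tryptic soy broth cultures were diluted to about 10⁶ CFU/ml, and 1 μl of each suspension was spotted onto the plates. Plates were incubated 24 h at 37°C, then MICs were scored.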

Test [2] concerns Staphylococcus aureus. The test can be described thus: Antibacterial activity against high-level methicillin-resistant Staphylococcus aureus SRM563 harboring active lytH gene and inactive llm gene after 24 hrs by serial twofold dilution method. Particulars: SRM563, 24 h. The procedure, abridged: as §1
For test [3], the system named is Staphylococcus aureus. The test can be described thus: Antibacterial activity against methicillin-resistant Staphylococcus aureus SRM2148 containing pSR108 harboring deletion in rel-lytH region after 24 hrs by serial twofold dilution method. Particulars: SRM2148, 24 h.
Test [4] deals with Staphylococcus aureus. The test is described as follows: Antibacterial activity against low-level methicillin-resistant Staphylococcus aureus SR-20280 after 24 hrs by serial twofold dilution method. The settings on record: SR20280, 24 h. The procedure, abridged: as §1
The test system of test [5] is Staphylococcus aureus. The test can be described thus: Antibacterial activity against high-level methicillin-resistant Staphylococcus aureus SRM551 harboring active lytH and llm gene after 24 hrs by serial twofold dilution method. Particulars: SRM551, 24 h. The procedure, abridged: as §1
Test [6] has as its system Staphylococcus aureus. The test is described as follows: Antibacterial activity against high-level methicillin-resistant Staphylococcus aureus SRM1663 harboring inactive lytH gene and active llm gene after 24 hrs by serial twofold dilution method. The settings on record: SRM1663, 24 h. The procedure, abridged: as §1
Test [7] concerns Staphylococcus aureus. The test is described as follows: Antibacterial activity against methicillin-resistant Staphylococcus aureus SRM2150 containing pSR108 harboring deletion in rel-lytH region after 24 hrs by serial twofold dilution method. The settings on record: SRM2150, 24 h.
In test [8] the test system is Staphylococcus aureus. The test is described as follows: Antibacterial activity against high-level methicillin-resistant Staphylococcus aureus SR-17164 with lytH gene inactivated by insertion sequence IS1182 measured after 24 hrs by serial twofold dilution method. The settings on record: SR17164, 24 h. The procedure, abridged: as §1
Test [9] deals with Staphylococcus aureus. The test can be described thus: Antibacterial activity against high-level methicillin-resistant Staphylococcus aureus SRM1648 with deltarel-lytH region after 24 hrs by serial twofold dilution method. The settings on record: SRM1648, 24 h. The procedure, abridged: as §1
In test [10] the test system is Staphylococcus aureus. The test is described as follows: Antibacterial activity against high-level methicillin-resistant Staphylococcus aureus SRM1816 harboring inactive lytH and inactive llm gene after 24 hrs by serial twofold dilution method. The settings on record: SRM1816, 24 h. The procedure, abridged:
as §1

Test [11] relates to Staphylococcus aureus. The test can be described thus: Antibacterial activity against low-level methicillin-resistant Staphylococcus aureus SR-20202 after 24 hrs by serial twofold dilution method. Particulars: SR20202, 24 h. The procedure, abridged: as §1
The test system of test [12] is Staphylococcus aureus. The test is described as follows: Antibacterial activity against methicillin-resistant Staphylococcus aureus SRM2149 containing pSR108 harboring deletion in rel-lytH region after 24 hrs by serial twofold dilution method. Particulars: SRM2149, 24 h.
The test system of test [13] is Staphylococcus aureus. The test can be described thus: Antibacterial activity against high-level methicillin-resistant Staphylococcus aureus SR-17164 harboring inactive lytH gene and active llm gene after 24 hrs by serial twofold dilution method. Particulars: SR17164, 24 h. The procedure, abridged:
as §1

For test [14], the system named is Staphylococcus aureus. The test can be described thus: Antibacterial activity against low-level methicillin-resistant Staphylococcus aureus SR-20118 after 24 hrs by serial twofold dilution method. Particulars: SR20118, 24 h. The procedure, abridged:
as §1

Test [15] has as its system Staphylococcus aureus. The test can be described thus: Antibacterial activity against high-level methicillin-resistant Staphylococcus aureus SRM1832 harboring inactive lytH and inactive llm gene after 24 hrs by serial twofold dilution method. The settings on record: SRM1832, 24 h. The procedure, abridged: as §1
The subject of test [16] is Staphylococcus aureus. The test is described as follows: Antibacterial activity against low-level methicillin-resistant Staphylococcus aureus SR-17238 after 24 hrs by serial twofold dilution method. The settings on record: SR17238, 24 h. The procedure, abridged:
as §1

Test [17] deals with Staphylococcus aureus. The test can be described thus: Antibacterial activity against methicillin-resistant Staphylococcus aureus SRM2151 containing pSR108 harboring deletion in rel-lytH region after 24 hrs by serial twofold dilution method. Particulars: SRM2151, 24 h.
Test [18] relates to Staphylococcus aureus. The test is described as follows: Antibacterial activity against low-level methicillin-resistant Staphylococcus aureus SR-20137 after 24 hrs by serial twofold dilution method. Particulars: SR20137, 24 h. The procedure, abridged:
as §1

In test [19] the test system is Staphylococcus aureus. The test is described as follows: Antibacterial activity against methicillin-resistant Staphylococcus aureus SRM1665 containing pSR108 harboring deletion in rel-lytH region after 24 hrs by serial twofold dilution method. The settings on record: SRM1665, 24 h.
Test [20] deals with Staphylococcus aureus. The test can be described thus: Antibacterial activity against methicillin-resistant Staphylococcus aureus SRM1664 containing pSR100 harboring deletion in rel-lytH region after 24 hrs by serial twofold dilution method. Particulars: SRM1664, 24 h.
Test [21] has as its system Staphylococcus aureus. The test is described as follows: Antibacterial activity against high-level methicillin-resistant Staphylococcus aureus SR-17164 harboring intact lytH gene after 24 hrs by serial twofold dilution method. Particulars: SR17164, 24 h. The procedure, abridged: as §1
Test [22] deals with Staphylococcus aureus. The test can be described thus: Antibacterial activity against high-level methicillin-resistant Staphylococcus aureus SRM1648 harboring inactive lytH gene and active llm gene after 24 hrs by serial twofold dilution method. Particulars: SRM1648, 24 h. The procedure, abridged: as §1
Test [23] relates to Staphylococcus aureus. The test can be described thus: Antibacterial activity against high-level methicillin-resistant Staphylococcus aureus SRM1825 harboring inactive lytH and inactive llm gene after 24 hrs by serial twofold dilution method. The settings on record: SRM1825, 24 h. The procedure, abridged: as §1

As for `COc1cccc(OC)c1C(=O)N[C@@H]1C(=O)N2[C@@H]1SC(C)(C)[C@@H]2C(=O)O` [METHICILLIN], the minimal inhibitory concentration (MIC) with Staphylococcus aureus [1] was found to be 1600 µg/mL (≈ 4210 µM); against Staphylococcus aureus [2] it was 12.5 µg/mL (≈ 32.9 µM); in the test on Staphylococcus aureus [3], 12.5 µg/mL (≈ 32.9 µM); against Staphylococcus aureus [4] it was 6.3 µg/mL (≈ 16.6 µM); with Staphylococcus aureus [5] it was 800 µg/mL (≈ 2100 µM); against Staphylococcus aureus [6], 1600 µg/mL (≈ 4210 µM). The minimum inhibitory concentration (MIC) with Staphylococcus aureus [7] turned out to be 50 µg/mL (≈ 131 µM); with Staphylococcus aureus [8], 1600 µg/mL (≈ 4210 µM); in the test with Staphylococcus aureus [9] it was 1600 µg/mL (≈ 4210 µM); in the test on Staphylococcus aureus [10] it was 100 µg/mL (≈ 263 µM); with Staphylococcus aureus [11], 25 µg/mL (≈ 65.7 µM); in the test on Staphylococcus aureus [12] it was 25 µg/mL (≈ 65.7 µM). The minimum inhibitory concentration (MIC) came out at 1600 µg/mL (≈ 4210 µM) against Staphylococcus aureus [13]; 12.5 µg/mL (≈ 32.9 µM) against Staphylococcus aureus [14]; 800 µg/mL (≈ 2100 µM) in the test with Staphylococcus aureus [15]; 6.3 µg/mL (≈ 16.6 µM) with Staphylococcus aureus [16]; 6.3 µg/mL (≈ 16.6 µM) in the test on Staphylococcus aureus [17]; 12.5 µg/mL (≈ 32.9 µM) in the test with Staphylococcus aureus [18]. The minimal inhibitory concentration (MIC) against Staphylococcus aureus [19] came out at 25 µg/mL (≈ 65.7 µM); against Staphylococcus aureus [20], 6.3 µg/mL (≈ 16.6 µM); in the test on Staphylococcus aureus [21], 800 µg/mL (≈ 2100 µM); against Staphylococcus aureus [22], 1600 µg/mL (≈ 4210 µM); against Staphylococcus aureus [23], 400 µg/mL (≈ 1050 µM).
Regarding `C[C@@H](O)[C@H]1C(=O)N2C(C(=O)O)=C(SCCNC=N)C[C@H]12` [IMIPENEM ANHYDROUS], the MIC in the test on Staphylococcus aureus [1] turned out to be 100 µg/mL (≈ 334 µM); with Staphylococcus aureus [2] it was 0.39 µg/mL (≈ 1.3 µM); with Staphylococcus aureus [5], 50 µg/mL (≈ 167 µM); against Staphylococcus aureus [6], 100 µg/mL (≈ 334 µM); against Staphylococcus aureus [8], 100 µg/mL (≈ 334 µM); against Staphylococcus aureus [9], 50 µg/mL (≈ 167 µM). In addition, the minimum inhibitory concentration (MIC) was 25 µg/mL (≈ 83.5 µM) in the test with Staphylococcus aureus [10]; 100 µg/mL (≈ 334 µM) against Staphylococcus aureus [13]; 50 µg/mL (≈ 167 µM) in the test on Staphylococcus aureus [15]; at most 0.1 µg/mL against Staphylococcus aureus [16]; 50 µg/mL (≈ 167 µM) in the test with Staphylococcus aureus [21]; 100 µg/mL (≈ 334 µM) against Staphylococcus aureus [22]. Besides, in the test on Staphylococcus aureus [23], the MIC turned out to be 50 µg/mL (≈ 167 µM).
Regarding `Cc1nnc(SCC2=C(C(=O)O)N3C(=O)[C@@H](NC(=O)Cn4cnnn4)[C@H]3SC2)s1` [CEFAZOLIN], the MIC turned out to be 12.5 µg/mL (≈ 27.5 µM) in the test with Staphylococcus aureus [2]; 200 µg/mL (≈ 440 µM) in the test on Staphylococcus aureus [5]; 400 µg/mL (≈ 880 µM) in the test on Staphylococcus aureus [6]; 100 µg/mL (≈ 220 µM) against Staphylococcus aureus [10]; 400 µg/mL (≈ 880 µM) against Staphylococcus aureus [13]; 200 µg/mL (≈ 440 µM) with Staphylococcus aureus [15]. Besides, the figures for the minimal inhibitory concentration (MIC) in the test with Staphylococcus aureus [22] and with Staphylococcus aureus [23] were 400 µg/mL (≈ 880 µM) and 200 µg/mL (≈ 440 µM), respectively.

For the origin of these results see ChEMBL document CHEMBL1153561, “Staphylococcus aureus clinical isolate with high-level methicillin resistance with an lytH mutation caused by IS1182 insertion” (2008).
